pEC50, pIC50: −log10 of the molar value.
system: not listed separately; experiment: Volume distribution (steady state) of compound was determined in mouse; type: ADME, organism-based; conditions: in vivo, read-out: Vss
Outline: (§1)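 Male CD-1 mice, 10 mg/kg IV bolus via lateral tail vein, 2.5 mg/mL in PEG 400; three mice per time point. Cardiac blood into sodium-EDTA at 0.5–8 h, plasma by LC-MS/MS against a plasma standard curve; parameters from mean concentration–time profiles.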

Row | Vd [L/kg] | Compound
1 | 1.1 | CC(C)C[C@@H](NC(=N)N)C(=O)NCC(=O)N1CCC(c2cc(-c3ccc(OCc4ccc(C(=O)O)o4)c(Cl)c3Cl)nn2C)CC1

target: T1, Interleukin-2 (Homo sapiens, UniProt P60568); experiment: Dissociation constant for human Interleukin-2 by SPR assay; conditions: not given
Target sequence in this assay (P60568 whole entry, looked up): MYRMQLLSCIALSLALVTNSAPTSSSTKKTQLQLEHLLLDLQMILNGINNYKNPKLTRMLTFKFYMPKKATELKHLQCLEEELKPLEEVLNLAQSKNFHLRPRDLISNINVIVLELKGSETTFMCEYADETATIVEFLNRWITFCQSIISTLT

Row | KdSPA [mM] | Compound
2 | 1.5 | COCC(=O)N[C@@H](Cc1ccc(C#Cc2ccccc2)cc1)C(=O)O

target: T1, Interleukin-2; experiment: Effective concentration required against phosphorylation of Mammary gland factor/STAT5; type: functional, Mus musculus; conditions: not given
Outline: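 Mouse CTLL-2 T cells grown to about 1 × 10^6 cells/mL in RPMI/IL-2, starved of IL-2 overnight, then given 2-fold serial compound dilutions in medium with 0.1 ng/mL human IL-2 for 30 min at 37 °C. Phospho-STAT5 measured by western blot and densitometry, plotted against concentration; average of three experiments.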
Target sequence in this assay (P60568 whole entry): as the sequence (P60568 whole entry, looked up) above

Row | pEC50 | Compound
3 | ~4.60 | CC(C)C[C@@H](N=C(N)N)C(=O)NCC(=O)N1CCC(c2cc(-c3cccc(Cl)c3Cl)nn2C)CC1
4 | 4.00 | COC(=O)[C@H](Cc1ccc(C#Cc2ccccc2)cc1)NC(=O)C[C@H]1CCCN(C(=N)N)C1

system: not listed separately; experiment: Plasma clearance in mouse; type: ADME, organism-based; conditions: read-out: Clp; outline: as §1

Row | clearance [mL/min/kg] | Compound
5 | 13.6 | CC(C)C[C@@H](NC(=N)N)C(=O)NCC(=O)N1CCC(c2cc(-c3ccc(OCc4ccc(C(=O)O)o4)c(Cl)c3Cl)nn2C)CC1

target: T1, Interleukin-2; experiment: Inhibition of mouse interleukin-2 alpha receptor by ELISA; conditions: target entry is the homologue from another species
Outline: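 ELISA: 15 nM biotinylated IL-2Rα captured on streptavidin-coated wells; 3-fold serial compound dilutions with 5 nM IL-2 (2% DMSO final) in Superblock/0.01% Tween 20 incubated on receptor.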
Target sequence in this assay (P60568 whole entry): as the sequence (P60568 whole entry, looked up) above

Row | pIC50 | Compound
6 | 2.92 | COC(=O)[C@H](Cc1ccc(C#Cc2ccccc2)cc1)NC(=O)CNC(=O)CN(C)C(=N)N
7 | 3.55 | COC(=O)[C@H](Cc1ccc(C#Cc2ccccc2)cc1)NC(=O)CNC(=O)[C@H](C)N=C(N)N
8 | 4.10 | COC(=O)[C@H](Cc1ccc(C#Cc2ccccc2)cc1)NC(=O)CNC(=O)[C@@H](N=C(N)N)C(C)C
9 | 3.14 | COC(=O)[C@H](Cc1ccc(C#Cc2ccccc2)cc1)NC(=O)CNC(=O)[C@@H]1CCCN1C(=N)N
10 | 4.70 | COC(=O)[C@H](Cc1ccc(C#Cc2ccccc2)cc1)NC(=O)CNC(=O)[C@H](N=C(N)N)C1CCCCC1
11 | 4.43 | COC(=O)[C@H](Cc1ccc(C#Cc2ccccc2)cc1)NC(=O)CNC(=O)[C@@H](CC1CCCCC1)N=C(N)N
12 | < 2.70 | COC(=O)[C@H](Cc1ccc(C#Cc2ccccc2)cc1)NC(=O)CNC(=O)[C@H](N=C(N)N)C(C)C
13 | ~2.70 | COC(=O)[C@H](Cc1ccc(C#Cc2ccccc2)cc1)NC(=O)CNC(=O)[C@@H](C)N=C(N)N

The next lines start with the compound.

Row | Compound | pIC50
14 | COC(=O)[C@H](Cc1ccc(C#Cc2ccccc2)cc1)NC(=O)CNC(=O)CNC(=N)N | < 2.70
15 | COC(=O)[C@H](Cc1ccc(C#Cc2ccccc2)cc1)NC(=O)CNC(=O)[C@@H](N=C(N)N)C(C)(C)C | 5.05
16 | COC(=O)[C@H](Cc1ccc(C#Cc2ccccc2)cc1)NC(=O)CNC(=O)[C@@H](CCC(N)=O)N=C(N)N | 3.05
17 | COC(=O)[C@H](Cc1ccc(C#Cc2ccccc2)cc1)NC(=O)CNC(=O)[C@H]1CCCN1C(=N)N | 3.00
18 | CC[C@@H](C)[C@H](N=C(N)N)C(=O)NCC(=O)N[C@@H](Cc1ccc(C#Cc2ccccc2)cc1)C(=O)OC | 4.59

target: T1, Interleukin-2; experiment: Concentration required to inhibit mouse interleukin-2 alpha receptor was determined by SPA assay; conditions: not given
Outline: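 SPA: compounds as 3-fold serial dilutions in DMSO added to 10 nM tritiated propionic acid-labeled IL-2 in Superblock, then to biotinylated IL-2Rα on streptavidin scintillant beads (0.7 mg/mL). Scintillation from receptor-bound IL-2 counted; IC50 by nonlinear regression of counts vs concentration.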
Target sequence in this assay (P60568 whole entry): as the sequence (P60568 whole entry, looked up) above

Row | pIC50 | Compound
19 | 3.30 | NC(N)=N[C@@H](C(=O)NCC(=O)N1CCC(c2nc(-c3ccc(Cl)cc3Cl)no2)CC1)C1CCCCC1
20 | 3.89 | NC(N)=N[C@@H](C(=O)NCC(=O)N1CCC(c2cc(-c3cccc(Cl)c3)n[nH]2)CC1)C1CCCCC1
21 | 5.46 | COc1ccc(-c2cc(C3CCN(C(=O)CNC(=O)[C@@H](CC(C)C)N=C(N)N)CC3)n(C)n2)c(Cl)c1Cl
22 | 5.00 | N=C(N)N[C@@H](C(=O)NCC(=O)N1CCC(c2cc(-c3ccc(Cl)cc3Cl)[nH]n2)CC1)C1CCCCC1
23 | 3.82 | Cc1cccc(-c2cc(C3CCN(C(=O)CNC(=O)[C@H](N=C(N)N)C4CCCCC4)CC3)[nH]n2)c1
24 | 4.30 | Cc1ccccc1-c1cc(C2CCN(C(=O)CNC(=O)[C@H](N=C(N)N)C3CCCCC3)CC2)[nH]n1
25 | 3.89 | Cc1cccc(-c2cc(C3CCN(C(=O)CNC(=O)[C@H](N=C(N)N)C4CCCCC4)CC3)[nH]n2)c1C
26 | 5.70 | CC(C)C[C@@H](N=C(N)N)C(=O)NCC(=O)N1CCC(c2cc(-c3cccc(Cl)c3Cl)nn2C)CC1
27 | 3.40 | CC1C(c2cccc(Cl)c2Cl)=NN=C1C1CCN(C(=O)CNC(=O)[C@H](N=C(N)N)C2CCCCC2)CC1 (some centres undefined)
28 | 5.09 | CC(C)C[C@@H](N=C(N)N)C(=O)NCC(=O)N1CCC(c2cc(-c3ccc(O)c(Cl)c3Cl)nn2C)CC1
29 | 6.70 | CC(C)C[C@@H](N=C(N)N)C(=O)NCC(=O)N1CCC(c2cc(-c3ccc(OCc4ccc(C(=O)O)cc4)c(Cl)c3Cl)nn2C)CC1
30 | 6.40 | CC(C)C[C@@H](N=C(N)N)C(=O)NCC(=O)N1CCC(c2cc(-c3ccc(OCc4cccc(C(=O)O)c4)c(Cl)c3Cl)nn2C)CC1
31 | 3.82 | N=C(N)N[C@@H](C(=O)NCC(=O)N1CCC(c2cccc(-c3ccc(Cl)cc3Cl)c2)CC1)C1CCCCC1

More lines, now with the values behind:

Row | Compound | pIC50
32 | NC(N)=N[C@@H](C(=O)NCC(=O)N1CCC(c2cc(-c3ccccc3Cl)n[nH]2)CC1)C1CCCCC1 | 4.40
33 | NC(N)=N[C@@H](C(=O)NCC(=O)N1CCC(c2cc(-c3ccccc3)n[nH]2)CC1)C1CCCCC1 | 3.92
34 | COC(=O)c1ccc(COc2ccc(-c3cc(C4CCN(C(=O)CNC(=O)[C@@H](CC(C)C)N=C(N)N)CC4)n(C)n3)c(Cl)c2Cl)cc1 | 4.40
35 | N=C(N)N[C@@H](C(=O)NCC(=O)N1CCC(c2cc(-c3ccc(O)cc3Cl)[nH]n2)CC1)C1CCCCC1 | 4.52
36 | COc1ccc(-c2cc(C3CCN(C(=O)CNC(=O)[C@H](N=C(N)N)C4CCCCC4)CC3)[nH]n2)c(Cl)c1 | 4.30
37 | Cn1nc(-c2cccc(Cl)c2Cl)cc1C1CCN(C(=O)CNC(=O)[C@H](N=C(N)N)C2CCCCC2)CC1 | 4.70
38 | Cn1nc(C2CCN(C(=O)CNC(=O)[C@H](N=C(N)N)C3CCCCC3)CC2)cc1-c1cccc(Cl)c1Cl | 4.30
39 | NC(N)=N[C@@H](C(=O)NCC(=O)N1CCC(c2cc(-c3ccc(Cl)c(Cl)c3)n[nH]2)CC1)C1CCCCC1 | 3.96
40 | CC(C)C[C@@H](N=C(N)N)C(=O)NCC(=O)N1CCC(c2cc(-c3ccc(OCc4ccccc4)c(Cl)c3Cl)nn2C)CC1 | 4.46
41 | CC(C)C[C@@H](N=C(N)N)C(=O)NCC(=O)N1CCC(c2cc(-c3ccc(OCc4ccc(CC(=O)O)cc4)c(Cl)c3Cl)nn2C)CC1 | 6.22

target: T1, Interleukin-2; experiment: Inhibition of mouse Interleukin-2 receptor alpha; conditions: target entry is the homologue from another species
Target sequence in this assay (P60568 whole entry): as the sequence (P60568 whole entry, looked up) above

Row | pIC50 | Compound
42 | < 2.00 | CNC(=O)C[C@H]1CCCN(C(=N)N)C1
43 | 5.15 | COC(=O)[C@H](Cc1ccc(C#Cc2ccccc2)cc1)NC(=O)C[C@H]1CCCN(C(=N)N)C1
44 | 2.66 | COCC(=O)N[C@@H](Cc1ccc(C#Cc2ccccc2)cc1)C(=O)O

Source: ChEMBL document CHEMBL1149175, “Integrating fragment assembly and biophysical methods in the chemical advancement of small-molecule antagonists of IL-2: an approach for inhibiting protein-protein interactions” (J Med Chem, 2004)
